Test results: ChEMBL document CHEMBL3758104, “Reinvestigating Old Pharmacophores: Are 4-Aminoquinolines and Tetraoxanes Potential Two-Stage Antimalarials?” (J Med Chem, 2016)

How the values were obtained:
Plasmodium berghei [1] = assay: Antimalarial activity against sporozoite stage of Plasmodium berghei infected in human Huh7 cells assessed as remaining parasite infection at 5 uM pre-incubated for 24 hrs followed by parasite infection measured after 48 hrs by bioluminescence assay; settings: Huh-7
Plasmodium berghei [2] = assay: Antimalarial activity against sporozoite stage of Plasmodium berghei ANKA infected in C57BL/6J mouse assessed as reduction in liver parasite load at 100 mg/kg/, po administered for 3 days measured after 48 hrs by qRT-PCR analysis relative to control; assay type: functional; set-up: scale not given: the % may be the effect or the level left
Outline: (§1)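 C57BL/6J mice, five per group, infected iv with luciferase-expressing P. berghei ANKA sporozoites. Compound given by oral gavage in DMSO + sunflower oil 24 h before, at, and 24 h after infection; controls got vehicle. Liver load measured 48 h post-infection by qRT-PCR of P. berghei 18S rRNA normalised to mouse Hprt, as % of controls; mean of two independent experiments.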

Plasmodium berghei [3] = assay: Antimalarial activity against sporozoite stage of Plasmodium berghei infected in human Huh7 cells assessed as inhibition of parasite infection pre-incubated for 24 hrs followed by parasite infection measured after 48 hrs by bioluminescence assay; assay type: functional, organism-based; settings: Huh-7
[4] = Selectivity ratio of IC50 for IV to V gametocyte stage of Plasmodium falciparum 3D7elo1-pfs16-CBG99 to IC50 for sporozoite stage of Plasmodium berghei infected in human Huh7; assay type: functional, Huh-7
Plasmodium berghei [5] = assay: Antimalarial activity against sporozoite stage of Plasmodium berghei ANKA infected in C57BL/6J mouse assessed as reduction in liver parasite load at 50 mg/kg/, po administered for 3 days measured after 48 hrs by qRT-PCR analysis relative to control; assay type: functional; set-up: scale not given: the % may be the effect or the level left
Outline: as §1

Plasmodium falciparum = assay: Antimalarial activity against 4th to 5th gametocyte stage of Plasmodium falciparum 3D7elo1-pfs16-CBG99 assessed as inhibition of gametocyte viability by luciferase reporter gene assay; assay type: functional, organism-based
Outline: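 Stage IV–V gametocytes of luciferase-expressing 3D7elo1-pfs16-CBG99 strain (CBG99 under pfs16 promoter); luciferase activity as viability read-out. Viability = 100×(treated−blank)/(untreated−blank), blank = 100 nM epoxomicin-treated sample. Epoxomicin and dihydroartemisinin as positive controls. IC50 from nonlinear regression of dose–response; mean of three experiments in duplicate.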

SMILES: CCCNC(=O)CCC(C)[C@H]1CC[C@H]2[C@@H]3[C@H](OC(C)=O)C[C@@H]4CC5(CC[C@]4(C)[C@H]3C[C@H](OC(C)=O)[C@]12C)OOC1(CCCCC1)OO5 (stereo partly specified)
- % infection at 5 µM (Plasmodium berghei [1]): 0.55%
- Activity (Plasmodium berghei [2]): 91%
- IC50 (Plasmodium berghei [3]): 0.33 µM
- Ratio IC50 [4]: 3.5
- Activity (Plasmodium berghei [5]): 60%
- IC50 (Plasmodium falciparum): 1.16 µM
